# Source: ChEMBL document CHEMBL1121634, “Heat-induced formation of alpha,beta-unsaturated nucleoside dialdehydes and their activity with adenosine deaminase” (J Med Chem, 1980)
# Columns and labels:
# Adenosine deaminase [1] = target: T1, Adenosine deaminase (Bos taurus, UniProt P56658); assay: Inhibitor constant against adenosine deaminase in 0.05 M sodium phosphate buffer at pH 7.0, was determined after heating to 100 degrees celsius
# T1 sequence (P56658 whole entry): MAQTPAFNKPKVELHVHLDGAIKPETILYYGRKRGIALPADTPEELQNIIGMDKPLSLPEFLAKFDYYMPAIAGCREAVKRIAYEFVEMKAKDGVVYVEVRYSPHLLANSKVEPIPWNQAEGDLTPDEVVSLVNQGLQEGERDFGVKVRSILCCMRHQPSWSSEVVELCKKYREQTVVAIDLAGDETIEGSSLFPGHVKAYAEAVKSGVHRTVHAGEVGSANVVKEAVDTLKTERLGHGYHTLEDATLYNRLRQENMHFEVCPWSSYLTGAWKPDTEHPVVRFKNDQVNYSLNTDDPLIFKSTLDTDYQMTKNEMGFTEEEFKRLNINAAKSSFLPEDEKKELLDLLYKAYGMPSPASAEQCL
# In short: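 Dialdehyde pre-heated as an aqueous phosphate-buffer solution at 100 °C (about 1 h). Adenosine deaminase (0.25 unit) added to buffered adenosine (30–70 μM) plus dialdehyde (3-190 μM) in 0.05 M sodium phosphate, pH 7.0, 25 °C. Absorbance change at 265 nm followed. At least five substrate and two inhibitor levels used. Ki from Lineweaver–Burk plots, least-squares lines.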
# Adenosine deaminase [2] = target: T1, Adenosine deaminase; assay: Inhibitory constant against adenosine deaminase in 0.05 M sodium phosphate buffer at pH 7.0, was determined before heating
# Adenosine deaminase [3] = target: T1, Adenosine deaminase; assay: Inhibitory constant against adenosine deaminase in 0.05 M sodium phosphate buffer at pH 7.0 was determined before heating
# Adenosine deaminase [4] = target: T1, Adenosine deaminase; assay: Inhibitor constant against adenosine deaminase in 0.05 M sodium phosphate buffer at pH 7.0 was determined after heating to 100 degrees celsius
# In short: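 Dialdehyde heated at 100 °C in aqueous phosphate buffer before testing. Adenosine deaminase (0.25 unit) added to buffered adenosine (30–70 μM, at least five levels) with dialdehyde (3–190 μM, two levels). Rate of absorbance change at 265 nm followed at 25 °C, 0.05 M sodium phosphate, pH 7.0. Ki from Lineweaver–Burk plots fitted by Wilkinson least squares.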
Ki (Adenosine deaminase [1]),Ki (Adenosine deaminase [2]),Ki (Adenosine deaminase [3]),Ki (Adenosine deaminase [4]),Compound
5 µM,520 µM,,,Nc1ncnc2c1ncn2[C@@H](C=O)O[C@@H](C=O)CO
,,4 µM,,C=C(C=O)OC(C=O)n1cnc2c(N)ncnc21 (centres undefined)
,310 µM,,8 µM,Nc1ncnc2c1ncn2[C@H](C=O)O[C@@H](C=O)CO
,,46 µM,30 µM,Nc1ncnc2c1ncn2[C@@H](C=O)OCC=O
,,780 µM,800 µM,Nc1ncnc2c1ncn2[C@H](C=O)OCC=O
,,,21 µM,"CC(O)[C@H](C=O)OC(C=O)n1cnc2c(N)ncnc21 (single isomer, unassigned)"
,,,24 µM,"CC(O)[C@@H](C=O)OC(C=O)n1cnc2c(N)ncnc21 (single isomer, unassigned; 7)"
,,150 µM,20 µM,"CC(O)[C@@H](C=O)OC(C=O)n1cnc2c(N)ncnc21 (single isomer, unassigned; 10)"
,,28 µM,30 µM,C[C@@H](C=O)O[C@@H](C=O)n1cnc2c(N)ncnc21 (stereo in doubt; 4)
,,,69 µM,CC(O)[C@H](C=O)O[C@@H](C=O)n1cnc2c(N)ncnc21 (stereo in doubt; 8)
,,,38 µM,CC(O)[C@H](C=O)O[C@@H](C=O)n1cnc2c(N)ncnc21 (stereo in doubt; 9)
,,160 µM,100 µM,C[C@@H](C=O)O[C@@H](C=O)n1cnc2c(N)ncnc21 (stereo in doubt; 13)
